Experimental data taken from ChEMBL document CHEMBL2396553, “C3'-endo-puckered pyrrolidine containing PNA has favorable geometry for RNA binding: novel ethano locked PNA (ethano-PNA)” (Bioorg Med Chem, 2013).
The source made the active and inactive calls. No cut-off for these calls is given here.

Tests used:
[1] = Binding affinity to 5'-UGGAGUGUGACAAUGGUG RNA (unknown origin) at 1 uM by circular dichroism analysis
In short: (§1)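 CD spectra of 1 µM complexes in 10 mM sodium phosphate pH 7.0 with 10 mM NaCl, annealed 90 °C for 5 min and slow-cooled to room temperature. Recorded at room temperature from 320 to 210 nm at 100 nm/min in a 1 cm path cuvette. At least 8 scans averaged.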

Nucleic Acid [2] = test: Binding affinity to 5'-TGGAGTGTGACAATGGTG cDNA (unknown origin) assessed as melting temperature at 10 mM by UV-thermal denaturation assay; type: nucleic-acid assay; conditions: 10 mM NaCl
In short: (§2)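 Each strand 1 µM (concentrations from nucleobase molar extinction coefficients) in 10 mM sodium phosphate pH 7.0 with 10 or 100 mM NaCl. Annealed 90 °C for 5 min, slow-cooled to room temperature then 0 °C. Absorbance at 260 nm followed from 10 to 85 °C at 0.5 °C/min. Tm taken from first-derivative curves. At least three runs, accurate within 0.3 °C.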

Nucleic Acid [3] = test: Binding affinity to 5'-UGGAGUGUGACAAUGGUG RNA (unknown origin) assessed as melting temperature at 100 mM by UV-thermal denaturation assay; type: nucleic-acid assay; conditions: 100 mM NaCl; in short: as §2
Nucleic Acid [4] = test: Binding affinity to 5'-UGGAGUGAGACAAUGGUG mismatch RNA (unknown origin) assessed as melting temperature at 100 mM by UV-thermal denaturation assay; type: nucleic-acid assay; conditions: 100 mM NaCl; in short: as §2
Nucleic Acid [5] = test: Binding affinity to 5'-UGGAGUGAGACAAUGGUG mismatch RNA (unknown origin) assessed as melting temperature at 10 mM by UV-thermal denaturation assay; type: nucleic-acid assay; conditions: 10 mM NaCl; in short: as §2
Nucleic Acid [6] = test: Binding affinity to 5'-TGGAGTGTGACAATGGTG cDNA (unknown origin) assessed as melting temperature at 100 mM by UV-thermal denaturation assay; type: nucleic-acid assay; conditions: 100 mM NaCl; in short: as §2
Nucleic Acid [7] = test: Binding affinity to 5'-UGGAGUGUGACAAUGGUG RNA (unknown origin) assessed as melting temperature at 10 mM by UV-thermal denaturation assay; type: nucleic-acid assay; conditions: 10 mM NaCl; in short: as §2
[8] = Binding affinity to 5'-TGGAGTGTGACAATGGTG cDNA (unknown origin) at 1 uM by circular dichroism analysis; in short: as §1

Row | Activity [1] | Tm (Nucleic Acid [2]) | Tm (Nucleic Acid [3]) | Tm (Nucleic Acid [4]) | Tm (Nucleic Acid [5]) | Tm (Nucleic Acid [6]) | Tm (Nucleic Acid [7]) | Activity [8] | Compound
1 | Active | 60.6 °C | 60.7 °C | 46.8 °C | 53.6 °C | 56.3 °C | 68.1 °C | Active | Cc1cn(CC(=O)N(CCNC(=O)CN(CCNC(=O)CN(CCNC(=O)CN(C(=O)Cn2cc(C)c(=O)[nH]c2=O)[C@H]2C[C@@H](CNC(=N)N)N(C(=O)CN(CCNC(=O)CN(CCN)C(=O)Cn3ccc(N)nc3=O)C(=O)Cn3cnc4c(N)ncnc43)C2)C(=O)Cn2cc(C)c(=O)[nH]c2=O)C(=O)Cn2cnc3c(=O)[nH]c(N)nc32)CC(=O)NCCN(CC(=O)NCCN(CC(=O)NCCN(CC(=O)NCCN(CC(=O)NCCN(CC(=O)NCCN(CC(=O)N[C@@H](CCCCN)C(N)=O)C(=O)Cn2cc(C)c(=O)[nH]c2=O)C(=O)Cn2ccc(N)nc2=O)C(=O)Cn2cnc3c(N)ncnc32)C(=O)Cn2ccc(N)nc2=O)C(=O)Cn2cnc3c(N)ncnc32)C(=O)Cn2ccc(N)nc2=O)c(=O)[nH]c1=O
2 | Active | 53.7 °C | 59.4 °C | 46.3 °C | 47.1 °C | 48.8 °C | 62.7 °C | Active | Cc1cn(CC(=O)N(CCNC(=O)CN(CCNC(=O)CN(CCN)C(=O)Cn2ccc(N)nc2=O)C(=O)Cn2cnc3c(N)ncnc32)CC(=O)NCCN(CC(=O)NCCN(CC(=O)N2C[C@@H](N(CC(=O)NCCN(CC(=O)NCCN(CC(=O)NCCN(CC(=O)NCCN(CC(=O)NCCN(CC(=O)NCCN(CC(=O)N[C@@H](CCCCN)C(N)=O)C(=O)Cn3cc(C)c(=O)[nH]c3=O)C(=O)Cn3ccc(N)nc3=O)C(=O)Cn3cnc4c(N)ncnc43)C(=O)Cn3ccc(N)nc3=O)C(=O)Cn3cnc4c(N)ncnc43)C(=O)Cn3ccc(N)nc3=O)C(=O)Cn3cc(C)c(=O)[nH]c3=O)C[C@H]2CNC(=N)N)C(=O)Cn2cnc3c(=O)[nH]c(N)nc32)C(=O)Cn2cc(C)c(=O)[nH]c2=O)c(=O)[nH]c1=O
3 | Active | 64.6 °C | 63.7 °C | 53 °C | 55.1 °C | 60.1 °C | 66.1 °C | Active | Cc1cn(CC(=O)N(CCNC(=O)CN(CCNC(=O)CN(CCNC(=O)CN(CCNC(=O)CN(CCNC(=O)CN(CCN)C(=O)Cn2ccc(N)nc2=O)C(=O)Cn2cnc3c(N)ncnc32)C(=O)Cn2cc(C)c(=O)[nH]c2=O)C(=O)Cn2cc(C)c(=O)[nH]c2=O)C(=O)Cn2cnc3c(=O)[nH]c(N)nc32)CC(=O)NCCN(CC(=O)NCCN(CC(=O)NCCN(CC(=O)NCCN(CC(=O)NCCN(CC(=O)NCCN(CC(=O)N[C@@H](CCCCN)C(N)=O)C(=O)Cn2cc(C)c(=O)[nH]c2=O)C(=O)Cn2ccc(N)nc2=O)C(=O)Cn2cnc3c(N)ncnc32)C(=O)Cn2ccc(N)nc2=O)C(=O)Cn2cnc3c(N)ncnc32)C(=O)Cn2ccc(N)nc2=O)c(=O)[nH]c1=O
4 | Active | 51.8 °C | 57.2 °C | 44.7 °C | 46.7 °C | 46.6 °C | 60.4 °C | Active | Cc1cn(CC(=O)N(CCNC(=O)CN(CCNC(=O)CN(CCN)C(=O)Cn2ccc(N)nc2=O)C(=O)Cn2cnc3c(N)ncnc32)CC(=O)NCCN(CC(=O)NCCN(CC(=O)N2C[C@@H](N(CC(=O)NCCN(CC(=O)NCCN(CC(=O)NCCN(CC(=O)NCCN(CC(=O)NCCN(CC(=O)NCCN(CC(=O)N[C@@H](CCCCN)C(N)=O)C(=O)Cn3cc(C)c(=O)[nH]c3=O)C(=O)Cn3ccc(N)nc3=O)C(=O)Cn3cnc4c(N)ncnc43)C(=O)Cn3ccc(N)nc3=O)C(=O)Cn3cnc4c(N)ncnc43)C(=O)Cn3ccc(N)nc3=O)C(=O)Cn3cc(C)c(=O)[nH]c3=O)C[C@H]2CN)C(=O)Cn2cnc3c(=O)[nH]c(N)nc32)C(=O)Cn2cc(C)c(=O)[nH]c2=O)c(=O)[nH]c1=O
5 | Active | 49.7 °C | 52.3 °C | 42.2 °C | 45.4 °C | 46.2 °C | 59.4 °C | Active | Cc1cn(CC(=O)N(CCNC(=O)CN(CCNC(=O)CN(CCN)C(=O)Cn2ccc(N)nc2=O)C(=O)Cn2cnc3c(N)ncnc32)CC(=O)NCCN(CC(=O)NCCN(CC(=O)N2CC[C@H](N(CC(=O)NCCN(CC(=O)NCCN(CC(=O)NCCN(CC(=O)NCCN(CC(=O)NCCN(CC(=O)NCCN(CC(=O)N[C@@H](CCCCN)C(N)=O)C(=O)Cn3cc(C)c(=O)[nH]c3=O)C(=O)Cn3ccc(N)nc3=O)C(=O)Cn3cnc4c(N)ncnc43)C(=O)Cn3ccc(N)nc3=O)C(=O)Cn3cnc4c(N)ncnc43)C(=O)Cn3ccc(N)nc3=O)C(=O)Cn3cc(C)c(=O)[nH]c3=O)C2)C(=O)Cn2cnc3c(=O)[nH]c(N)nc32)C(=O)Cn2cc(C)c(=O)[nH]c2=O)c(=O)[nH]c1=O
6 | Active | 55.8 °C | 59.9 °C | 43.3 °C | 50.8 °C | 50 °C | 65.5 °C | Active | Cc1cn(CC(=O)N(CCNC(=O)CN(CCNC(=O)CN(CCNC(=O)CN(C(=O)Cn2cc(C)c(=O)[nH]c2=O)[C@H]2CCN(C(=O)CN(CCNC(=O)CN(CCN)C(=O)Cn3ccc(N)nc3=O)C(=O)Cn3cnc4c(N)ncnc43)C2)C(=O)Cn2cc(C)c(=O)[nH]c2=O)C(=O)Cn2cnc3c(=O)[nH]c(N)nc32)CC(=O)NCCN(CC(=O)NCCN(CC(=O)NCCN(CC(=O)NCCN(CC(=O)NCCN(CC(=O)NCCN(CC(=O)N[C@@H](CCCCN)C(N)=O)C(=O)Cn2cc(C)c(=O)[nH]c2=O)C(=O)Cn2ccc(N)nc2=O)C(=O)Cn2cnc3c(N)ncnc32)C(=O)Cn2ccc(N)nc2=O)C(=O)Cn2cnc3c(N)ncnc32)C(=O)Cn2ccc(N)nc2=O)c(=O)[nH]c1=O
7 | Active | 57.1 °C | 60.1 °C | 45.7 °C | 51.8 °C | 53.8 °C | 66.3 °C | Active | Cc1cn(CC(=O)N(CCNC(=O)CN(CCNC(=O)CN(CCNC(=O)CN(C(=O)Cn2cc(C)c(=O)[nH]c2=O)[C@H]2C[C@@H](CN)N(C(=O)CN(CCNC(=O)CN(CCN)C(=O)Cn3ccc(N)nc3=O)C(=O)Cn3cnc4c(N)ncnc43)C2)C(=O)Cn2cc(C)c(=O)[nH]c2=O)C(=O)Cn2cnc3c(=O)[nH]c(N)nc32)CC(=O)NCCN(CC(=O)NCCN(CC(=O)NCCN(CC(=O)NCCN(CC(=O)NCCN(CC(=O)NCCN(CC(=O)N[C@@H](CCCCN)C(N)=O)C(=O)Cn2cc(C)c(=O)[nH]c2=O)C(=O)Cn2ccc(N)nc2=O)C(=O)Cn2cnc3c(N)ncnc32)C(=O)Cn2ccc(N)nc2=O)C(=O)Cn2cnc3c(N)ncnc32)C(=O)Cn2ccc(N)nc2=O)c(=O)[nH]c1=O
